Reference: ChEMBL document CHEMBL1275443, “Functional diversity among metallo-beta-lactamases: characterization of the CAR-1 enzyme of Erwinia carotovora” (2008)

Columns and labels:
Bradyrhizobium japonicum = assay: Ratio of Kcat to Km for Bradyrhizobium japonicum beta-Lactamase BJP-1
[1] = tested on: Pectobacterium atrosepticum; assay: Activity of Erwinia carotovora subsp. atroseptica DSM 30184 beta-lactamase CAR-1
Outline: (§1)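 Recombinant CAR-1, expressed in E. coli BL21(DE3)/pET9-CAR-1 and purified by DEAE-Sepharose then Mono Q chromatography in Zn-containing buffers. Enzyme was diluted in HZN buffer (50 mM HEPES-NaOH pH 7.5, 50 µM ZnSO4) with 20 µg/ml BSA and used at 1.9–3,800 nM.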

[2] = tested on: Pectobacterium atrosepticum; assay: Ratio of Kcat to Km for Erwinia carotovora subsp. atroseptica DSM 30184 beta-Lactamase CAR-1; outline: as §1

SMILES	kcat/Km (Bradyrhizobium japonicum)	Km [1] [µM]	kcat [1] [s⁻¹]	kcat/Km [2]
C[C@@H](O)[C@H]1C(=O)N2C(C(=O)O)=C(SCCNC=N)C[C@H]12	6 ×10⁴ /M/s			
CO/N=C(\C(=O)N[C@@H]1C(=O)N2C(C(=O)O)=C(CSc3nc(=O)c(O)nn3C)CS[C@H]12)c1csc(N)n1	9.6 ×10⁴ /M/s	130	13	9.9 ×10⁴ /M/s
CO/N=C(\C(=O)N[C@@H]1C(=O)N2C(C(=O)O)=C(COC(C)=O)CS[C@H]12)c1csc(N)n1	1.4 ×10⁵ /M/s	160	250	1.5 ×10⁶ /M/s
CCN1CCN(C(=O)N[C@@H](C(=O)N[C@@H]2C(=O)N3[C@@H]2SC(C)(C)[C@@H]3C(=O)O)c2ccccc2)C(=O)C1=O	6.7 ×10⁴ /M/s	340	9	2.6 ×10⁴ /M/s
CC1(C)S[C@@H]2[C@H](NC(=O)[C@H](C(=O)O)c3ccsc3)C(=O)N2[C@H]1C(=O)O		640	9	1.3 ×10⁴ /M/s
CO/N=C(\C(=O)N[C@@H]1C(=O)N2C(C(=O)O)=C(COC(N)=O)CS[C@H]12)c1ccco1	5 ×10⁵ /M/s	110	400	3.6 ×10⁶ /M/s
C[C@@H](O)[C@H]1C(=O)N2C(C(=O)O)=C([C@H]3CCCO3)S[C@H]12	6.8 ×10³ /M/s	120	5	4.4 ×10⁴ /M/s
CC1(C)S[C@@H]2[C@H](NC(=O)Cc3ccccc3)C(=O)N2[C@H]1C(=O)O	1.3 ×10⁵ /M/s	200	2	9.2 ×10³ /M/s
CC(C)(O/N=C(\C(=O)N[C@@H]1C(=O)N2C(C(=O)[O-])=C(C[n+]3ccccc3)CS[C@H]12)c1csc(N)n1)C(=O)O		> 561	> 160	2.9 ×10⁵ /M/s
CC1(C)S[C@@H]2[C@H](NC(=O)[C@H](N)c3ccccc3)C(=O)N2[C@H]1C(=O)O	1.9 ×10⁴ /M/s	1600	5	3.2 ×10³ /M/s
CO[C@@]1(NC(=O)Cc2cccs2)C(=O)N2C(C(=O)O)=C(COC(N)=O)CS[C@@H]21	7.1 ×10⁴ /M/s	> 1570	> 7	4.7 ×10³ /M/s
CO/N=C(\C(=O)N[C@@H]1C(=O)N2C(C(=O)[O-])=C(C[N+]3(C)CCCC3)CS[C@H]12)c1csc(N)n1	2 ×10² /M/s			
CC(=O)OCC1=C(C(=O)O)N2C(=O)[C@@H](NC(=O)Cc3cccs3)[C@H]2SC1		200	240	1.2 ×10⁶ /M/s
